Screening data (PubChem BioAssay)
Rows were chosen to be rich in hits. Some 2.5% of all compounds tested hit in one or more screens of this group.
NS3 helicase inh: blocks Hepatitis C virus NS3 helicase unwinding. NS3 helicase DNA unwinding, Cy5 molecular beacon fluorescence. inhibition, % at 10.9 µM. actives 0.56% (n = 290,000). AID 1800;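 active = inhibition above the mean of all tested compounds plus 3 SD, set per campaign, cut at about 35% in these data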;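 also: 0% = DMSO wells and 100% = thioflavine S control wells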
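Assay system: hepatitis C virus NS3 helicase domain fragment enzyme. Also added: annealed dual-labelled DNA beacon duplex, ATP-started. Timing: 1 h reaction at 25 °C, ATP-initiated. Technique: Cy5 fluorescence at 0 and 60 min, beacon hairpin quenching. Evaluation: % inhibition of unwinding. Replication: one well per compound.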
DNMT1 block: DNMT1 (human) enzyme inhibition; DNMT1 molecular beacon, Hinp1I cleavage, fluorescence; inhibition (reported as % activation of signal), % at 10 µM; actives 0.83% (n = 360,000); AID 588458; in the data active = inhibition above about 50%
DSG3 Ab inh: inhibitors of pemphigus antibody binding to human desmoglein-3; DSG3-coupled beads, scFv-anti-DSG3-GFP binding, flow cytometry; active compounds read low; binding (percent of control), % at 10 µM; actives 0.48% (n = 310,000); AID 588358;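 active = binding more than 3 SD below its plate's average and above zero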;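 also: hits lower antibody fragment binding to DSG3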
UHRF1 MBD2 ctr: blocks human UHRF1 binding to methylated DNA | UHRF1 binding to methylated oligo, TR-FRET | actives 0.75% (n = 370,000) | inhibition, % at 4.4 µM | Q96T88; in the data active = inhibition above about 21%;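 also: UHRF1 SRA domain binding a hemimethylated CpG hairpin DNA probe; 0% = median of test compound wells and 100% = reference inhibitor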
MBD2 inh: blocks human MBD2 binding to methylated DNA; TR-FRET, MBD2 binding to methylated oligonucleotide; inhibition, % at 4.4 µM; actives 0.31% (n = 370,000); Q9UBB5; in the data active = inhibition above about 13%
Target sequence (Q9UBB5 whole entry, looked up): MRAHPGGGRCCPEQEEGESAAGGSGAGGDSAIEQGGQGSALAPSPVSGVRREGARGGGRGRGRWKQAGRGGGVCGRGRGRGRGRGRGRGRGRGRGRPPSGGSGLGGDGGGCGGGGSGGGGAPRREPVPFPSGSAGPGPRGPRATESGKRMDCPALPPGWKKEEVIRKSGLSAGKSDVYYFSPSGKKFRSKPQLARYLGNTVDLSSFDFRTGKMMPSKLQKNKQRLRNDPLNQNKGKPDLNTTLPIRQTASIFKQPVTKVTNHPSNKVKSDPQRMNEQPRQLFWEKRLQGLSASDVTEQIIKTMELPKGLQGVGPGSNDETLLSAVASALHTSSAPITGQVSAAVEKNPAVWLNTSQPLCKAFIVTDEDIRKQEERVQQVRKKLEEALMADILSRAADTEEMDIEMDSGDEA
SUMO1 PPI mod: SUMO1-SIM interaction modulation; P63165; SUMO1 binding to a labelled peptide, TR-FRET, 1 h; inhibition, % at 20 µM; actives 0.33% (n = 360,000); AID 602429; in the data active = inhibition above about 37%
Target sequence (P63165 whole entry, looked up): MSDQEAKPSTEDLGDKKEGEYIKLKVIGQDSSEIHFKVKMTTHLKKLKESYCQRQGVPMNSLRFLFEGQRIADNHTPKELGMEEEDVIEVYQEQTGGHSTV
Numbers without * were called inactive; nt = no result given.

SMILES | NS3 helicase inh | DNMT1 block | DSG3 Ab inh | UHRF1 MBD2 ctr | MBD2 inh | SUMO1 PPI mod
CCOC(=O)CC1(NC(=O)c2cc(COc3cccc(OC)c3)on2)CCCCC1 | -8 | -1 | 81* | 0 | 3 | 1
O=C(CCCn1c(=S)[nH]c2ccccc2c1=O)NCCSCc1ccccc1 | 6 | 4 | 119 | -2 | -3 | 2
O=C(O)CSc1cc(NS(=O)(=O)c2cccc([N+](=O)[O-])c2)c2ccccc2c1O | 19 | 52* | 88 | 2 | -9 | 33
Oc1cccc(/C=N/Nc2nn3cnnc3c3ccccc23)c1 | 1 | 0 | 96 | -2 | -4 | 84*
CC(=O)c1cc(C)c(OCc2cn(CC(=O)c3ccc(O)cc3)nn2)c(C)c1 | nt | 34 | 98 | 21* | 9 | 7
O=c1c2nnn(-c3ccccc3)c2ncn1C/C=C/c1ccccc1 | -8 | 3 | 70* | -2 | 1 | 1
CSc1nc(Sc2ccccc2)c2ccccc2n1 | 1 | 1 | 101 | -4 | 3 | -6
COCCNC(=O)C1CCCN(C(=O)c2cc(C(C)(C)C)nn2C)CC1 (stereo not given) | nt | 3 | nt | 25* | 2 | -1
O=C(c1cc(C2CCCCN2S(=O)(=O)c2cccs2)on1)N1CCOCC1 (stereo not given) | nt | 0 | nt | -1 | 2 | 44*
COc1ccc(/C=N/NC(=O)c2ccc(CSc3nc(C)cc(C)n3)cc2)cc1O | -8 | -2 | 101 | -4 | 0 | -6
Cc1ccc(NC(=O)c2ccc(S(=O)(=O)NCc3ccco3)cc2)nc1 | nt | 4 | 103 | -3 | 4 | 1
CCCCCCn1c(=O)n2n(c1=O)[C@@H]1CN(S(=O)(=O)c3ccc(C)cc3)C[C@]1(O)[C@@H](OC(=O)NCC1CCCCC1)C2 | nt | -16 | 113 | 23* | 4 | 0
O=C(O)c1ccccc1C(=O)NNc1ccc(F)cc1F | 1 | 1 | 95 | 0 | -3 | -4
COc1cccc(CCC(=O)N2CCC(n3nccc3NC(=O)CC(C)C)CC2)c1 | 7 | -4 | nt | -2 | -2 | 102*
CCOC(=O)C1=c2s/c(=C\c3ccncc3)c(=O)n2C(N)=C(C(=O)OC)C1c1ccncc1 (stereo not given) | 0 | 9 | 101 | -2 | -9 | -10
CCOC(=O)COc1nc(C)c(Br)c(OC)n1 | 6 | 2 | 79 | 0 | -9 | 61*
CNc1ccc(Br)cc(C(=O)/C=C/c2ccc(OC)cc2)c1=O | 33 | 17 | 118 | 12 | 8 | 31
CN(C)S(=O)(=O)c1cccc(NC(=O)COC(=O)c2cc3ccccc3oc2=O)c1 | -17 | -7 | 71* | -1 | -1 | -15
O=C(CC1Sc2ccccc2NC1=O)Nc1cccnc1 (stereo not given) | -21 | 1 | 106 | -1 | -3 | 3
Cc1ccc(COC(=O)c2cccc(S(=O)(=O)N3CCCCCC3)c2)cc1 | nt | 5 | 88 | 25* | 8 | 6
COc1ccc(C2=Nn3c(nnc3-c3ccccc3Cl)SC2)cc1OC1CCCC1 | nt | -8 | 105 | -7 | -1 | 11
CCCCNC(=O)C[C@H]1C[C@@]2(C(=O)OC)C(=C[C@H](C(C)C)O[C@@H]2C2CC2)N(Cc2ccccc2)C1=O | nt | nt | nt | 24* | 4 | nt
O=C(COC(=O)c1cc(=O)[nH]c2ccccc12)NCc1cccs1 | -1 | -1 | 96 | 2 | 2 | -12
CCOc1ccc(S(=O)(=O)Nc2cc(SCC(=O)O)c(O)c3ccccc23)cc1 | 17 | -2 | 104 | -6 | -4 | 12
S=C(NCc1ccco1)Nc1cc(-c2ccccc2)[nH]n1 | -1 | -10 | 119 | 29* | 6 | 1
SMILES | NS3 helicase inh | DNMT1 block | DSG3 Ab inh | UHRF1 MBD2 ctr | MBD2 inh | SUMO1 PPI mod
C[C@@]12C(=O)N(CC3CC3)CC(=O)N1[C@H](C1CC1)[C@@H]1C(=O)N(c3ccccc3)C(=O)[C@@H]12 | -29 | 0 | 102 | 39* | -3 | -2
CC(C)NS(=O)(=O)c1ccc(NC(=S)NC(=O)c2ccc(-c3ccccc3)cc2)cc1 | 7 | -6 | 99 | 0 | 4 | -3
O=c1[nH]nc(CNc2ccc(O)cc2)c2ccccc12 | 22 | 6 | 92 | -6 | -10 | 55*
CCC1CCc2sc(C(=O)N(C)CC(=O)Nc3ccc(OC)cc3)cc2C1 (stereo not given) | nt | -11 | 98 | 0 | -5 | 1
CC(=O)[C@H]1[C@@H]2C(=O)N(c3cccc(Cl)c3)C(=O)[C@@H]2[C@H]2c3ccccc3C=CN21 | 17 | -20 | nt | -6 | 1 | 5
CCOc1ccc(NC(=S)N2CCC(NC(=O)C3CCCCC3)CC2)cc1 | 13 | 4 | nt | 5 | -1 | 7
O=C(Nc1ccc2c(c1)oc1ccccc12)c1ccncc1 | -8 | 2 | -8.2* | 3 | 5 | 2
CC(C)CN1CCN(Cc2cn(C)c3ccccc23)CC1CCO (stereo not given) | -5 | -1 | 98 | 26* | 0 | -1
COc1ccc(CNC(=O)c2cc3cc(OC)ccc3oc2=O)cc1 | 14 | 4 | 99 | 3 | 1 | -35
CCCn1c(/C=C/c2ccccc2)nc2ccccc21 | 9 | 1 | 96 | -3 | -1 | -12
O=c1cc(CN2CCOCC2)c2cc(Cl)c(O)cc2o1 | 10 | 1 | 98 | 40* | 12 | -11
Nc1cc(N)nc(SCC(=O)c2ccc3c(c2)NC(=O)CO3)n1 | -11 | -5 | 94 | -2 | 1 | 4
Cc1cccc(C(O)c2ncc(-c3ccc4ccccc4c3)[nH]2)c1C (stereo not given) | nt | 6 | nt | 30* | 4 | 2
COc1ccc(Cc2nnc(SC)[nH]c2=O)cc1OC | 9 | 1 | 102 | 1 | -3 | 42*
Fc1cccc(Cc2c(-c3cccc(Br)c3)nc3ccc(Cl)cn23)c1 | nt | 1 | nt | 9 | 8 | 4
CN(C)/C=C1\Oc2ccc3ccccc3c2C1=O | 2 | -2 | 94 | -2 | -3 | -13
COc1ccc([C@H]2CC(=O)C=C(c3ccc(OC)cc3OC)C2)cc1 | nt | -2 | 97 | 6 | 2 | -17
OC(c1ccccc1)C(O)c1ccccc1 (stereo not given) | nt | 4 | 91* | 3 | 0 | -3
CC(C)(C)Cc1c(-c2ccc(C#N)cc2)nc2ccc(Cl)cn12 | nt | 11 | 107 | 21* | 4 | -1
CCOC(=O)C1=C(COC(=O)COc2ccc(C#N)cc2)NC(=O)NC1C (stereo not given) | 4 | 2 | nt | 22* | 11 | 3
N#CCN1C(=O)NC2(CCCc3sccc32)C1=O (stereo not given) | -10 | 1 | nt | 94* | 3 | 6
Cc1cc(Oc2ccccc2)nc(NCc2ccccc2)n1 | 11 | -6 | 106 | 0 | 2 | 1
